Source: ChEMBL document CHEMBL4257493, “Discovery of 7-hydroxyaporphines as conformationally restricted ligands for beta-1 and beta-2 adrenergic receptors” (Medchemcomm, 2018)
Calls of active or inactive are those of the source. No cut-off for these calls is given here.

Experiments:
[1] = target: T1, Beta-2 adrenergic receptor (Homo sapiens, UniProt P07550); test: Displacement of [3H]-CGP-12177 from human beta2-adrenergic receptor
Target sequence in this assay (P07550 whole entry): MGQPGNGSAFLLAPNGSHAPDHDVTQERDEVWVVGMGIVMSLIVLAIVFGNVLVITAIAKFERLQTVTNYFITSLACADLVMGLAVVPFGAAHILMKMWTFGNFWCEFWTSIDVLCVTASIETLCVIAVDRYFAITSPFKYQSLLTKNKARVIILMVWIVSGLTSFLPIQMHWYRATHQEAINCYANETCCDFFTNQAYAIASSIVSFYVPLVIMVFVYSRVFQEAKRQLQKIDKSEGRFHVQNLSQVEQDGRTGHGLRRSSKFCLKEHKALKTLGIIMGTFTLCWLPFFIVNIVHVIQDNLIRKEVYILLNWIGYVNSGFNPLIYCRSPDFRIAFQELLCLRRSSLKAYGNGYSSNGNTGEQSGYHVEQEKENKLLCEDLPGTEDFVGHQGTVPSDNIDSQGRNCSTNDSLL

[2] = target: T2, Beta-1 adrenergic receptor (Homo sapiens, UniProt P08588); test: Displacement of [3H]-CGP-12177 from human beta1-adrenergic receptor
Target sequence in this assay (P08588 whole entry): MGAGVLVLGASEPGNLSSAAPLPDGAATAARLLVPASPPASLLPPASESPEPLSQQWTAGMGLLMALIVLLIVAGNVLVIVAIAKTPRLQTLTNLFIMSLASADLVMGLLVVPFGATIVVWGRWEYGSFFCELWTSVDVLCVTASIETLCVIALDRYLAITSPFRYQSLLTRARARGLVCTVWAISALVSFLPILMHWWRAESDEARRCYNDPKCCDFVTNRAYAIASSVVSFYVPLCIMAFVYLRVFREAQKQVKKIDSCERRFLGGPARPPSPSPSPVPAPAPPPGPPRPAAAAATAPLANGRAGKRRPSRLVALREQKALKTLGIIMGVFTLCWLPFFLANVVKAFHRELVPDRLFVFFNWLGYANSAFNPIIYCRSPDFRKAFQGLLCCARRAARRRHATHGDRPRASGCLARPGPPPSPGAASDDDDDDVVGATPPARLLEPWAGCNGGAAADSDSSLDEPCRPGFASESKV

[3] = target: T3, Beta-3 adrenergic receptor (Homo sapiens, UniProt P13945); test: Displacement of [3H]-CGP-12177 from human beta3-adrenergic receptor
Target sequence in this assay (P13945 whole entry): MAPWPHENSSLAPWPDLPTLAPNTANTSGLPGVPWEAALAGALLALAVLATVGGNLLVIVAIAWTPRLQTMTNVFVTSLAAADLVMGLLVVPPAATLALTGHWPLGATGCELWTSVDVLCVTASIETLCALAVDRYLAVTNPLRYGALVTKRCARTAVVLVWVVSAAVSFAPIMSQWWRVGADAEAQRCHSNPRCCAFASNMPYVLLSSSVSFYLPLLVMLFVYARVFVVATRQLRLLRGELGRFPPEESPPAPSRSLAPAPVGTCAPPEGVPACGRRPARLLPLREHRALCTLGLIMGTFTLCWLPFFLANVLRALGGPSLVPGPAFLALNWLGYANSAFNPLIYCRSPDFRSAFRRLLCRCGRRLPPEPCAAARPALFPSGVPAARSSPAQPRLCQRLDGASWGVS

[4] = species on record: Homo sapiens; test: Ratio of IC50 for human beta3-adrenergic receptor to IC50 for human beta1-adrenergic receptor
[5] = target: T2, Beta-1 adrenergic receptor; test: Antagonist activity at human beta1-adrenergic receptor expressed in CHO-K1 cells assessed as decrease in isoproterenol-induced cAMP accumulation after 15 mins by HTRF assay; type: functional, cell-based
How it was run: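 Run as a contract service: human beta1 receptor in CHO-K1 cells, with antagonist mode against isoproterenol-stimulated cAMP. Incubation 15 min at 37 °C in HBSS with 5 mM HEPES, 0.1% BSA and 100 µM IBMX, pH 7.4, in 0.40% DMSO vehicle. cAMP accumulation read by HTRF; dose-response curves.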
Target sequence in this assay (P08588 whole entry): as the sequence (P08588 whole entry) above

[6] = target: T1, Beta-2 adrenergic receptor; test: Antagonist activity at human beta2-adrenergic receptor expressed in CHO-K1 cells assessed as decrease in procaterol-induced cAMP accumulation after 20 mins by HTRF assay; type: functional, cell-based
How it was run: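 Contract functional assay on human beta2 receptor expressed in CHO cells, with antagonist mode against agonist-stimulated cAMP. Incubation 20 min at 37 °C in HBSS, 5 mM HEPES, 0.1% BSA, 100 µM IBMX, pH 7.4, with 0.40% DMSO vehicle. HTRF quantitation of cAMP accumulation; dose-response curves.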
Target sequence in this assay (P07550 whole entry): as the sequence (P07550 whole entry) above

[7] = target: 5-hydroxytryptamine receptor 1A (Homo sapiens, UniProt P08908); test: Binding affinity to 5-HT1A receptor (unknown origin) assessed as inhibition of radioligand binding by radioligand competition binding assay
[8] = target: T4, 5-hydroxytryptamine receptor 1B (Homo sapiens, UniProt P28222); test: Binding affinity to 5-HT1B receptor (unknown origin) assessed as inhibition of radioligand binding by radioligand competition binding assay
T4 sequence (P28222 whole entry): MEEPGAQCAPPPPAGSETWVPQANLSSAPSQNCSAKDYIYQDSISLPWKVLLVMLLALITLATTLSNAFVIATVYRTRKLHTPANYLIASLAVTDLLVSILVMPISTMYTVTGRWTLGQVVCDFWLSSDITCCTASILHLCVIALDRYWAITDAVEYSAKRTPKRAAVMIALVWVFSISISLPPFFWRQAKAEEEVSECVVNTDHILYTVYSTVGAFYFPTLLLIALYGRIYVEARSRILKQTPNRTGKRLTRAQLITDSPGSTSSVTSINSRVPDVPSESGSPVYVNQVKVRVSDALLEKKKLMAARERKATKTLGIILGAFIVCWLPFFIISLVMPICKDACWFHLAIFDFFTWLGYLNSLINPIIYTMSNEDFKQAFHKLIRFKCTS

[9] = target: T5, 5-hydroxytryptamine receptor 1D (Homo sapiens, UniProt P28221); test: Binding affinity to 5-HT1D receptor (unknown origin) assessed as inhibition of radioligand binding by radioligand competition binding assay
T5 sequence (P28221 whole entry): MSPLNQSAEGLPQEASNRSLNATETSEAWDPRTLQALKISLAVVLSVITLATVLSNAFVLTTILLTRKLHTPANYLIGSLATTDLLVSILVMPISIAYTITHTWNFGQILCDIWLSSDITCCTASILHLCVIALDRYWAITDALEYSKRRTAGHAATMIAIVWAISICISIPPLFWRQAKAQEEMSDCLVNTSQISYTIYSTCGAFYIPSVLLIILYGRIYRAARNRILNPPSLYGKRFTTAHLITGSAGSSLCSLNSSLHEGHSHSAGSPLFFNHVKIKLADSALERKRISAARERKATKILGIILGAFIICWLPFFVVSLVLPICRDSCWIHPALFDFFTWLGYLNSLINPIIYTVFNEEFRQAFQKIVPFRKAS

[10] = target: T6, 5-hydroxytryptamine receptor 2B (Homo sapiens, UniProt P41595); test: Binding affinity to 5-HT2B receptor (unknown origin) assessed as inhibition of radioligand binding by radioligand competition binding assay
T6 sequence (P41595 whole entry): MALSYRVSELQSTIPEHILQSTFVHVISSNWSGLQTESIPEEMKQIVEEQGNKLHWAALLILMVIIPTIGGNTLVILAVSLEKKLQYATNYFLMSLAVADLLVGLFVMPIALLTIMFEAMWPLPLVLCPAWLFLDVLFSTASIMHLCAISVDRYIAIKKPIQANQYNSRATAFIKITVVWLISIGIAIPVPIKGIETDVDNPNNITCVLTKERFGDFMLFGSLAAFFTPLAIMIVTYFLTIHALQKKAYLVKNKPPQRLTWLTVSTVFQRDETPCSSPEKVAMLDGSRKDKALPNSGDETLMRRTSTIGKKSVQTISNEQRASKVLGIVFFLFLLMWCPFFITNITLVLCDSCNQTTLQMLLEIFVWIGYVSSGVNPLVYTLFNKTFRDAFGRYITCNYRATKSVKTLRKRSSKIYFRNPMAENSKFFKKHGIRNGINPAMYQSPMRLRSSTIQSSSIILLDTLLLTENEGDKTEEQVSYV

[11] = target: T7, 5-hydroxytryptamine receptor 6 (Homo sapiens, UniProt P50406); test: Binding affinity to 5-HT6 receptor (unknown origin) assessed as inhibition of radioligand binding by radioligand competition binding assay
T7 sequence (P50406 whole entry): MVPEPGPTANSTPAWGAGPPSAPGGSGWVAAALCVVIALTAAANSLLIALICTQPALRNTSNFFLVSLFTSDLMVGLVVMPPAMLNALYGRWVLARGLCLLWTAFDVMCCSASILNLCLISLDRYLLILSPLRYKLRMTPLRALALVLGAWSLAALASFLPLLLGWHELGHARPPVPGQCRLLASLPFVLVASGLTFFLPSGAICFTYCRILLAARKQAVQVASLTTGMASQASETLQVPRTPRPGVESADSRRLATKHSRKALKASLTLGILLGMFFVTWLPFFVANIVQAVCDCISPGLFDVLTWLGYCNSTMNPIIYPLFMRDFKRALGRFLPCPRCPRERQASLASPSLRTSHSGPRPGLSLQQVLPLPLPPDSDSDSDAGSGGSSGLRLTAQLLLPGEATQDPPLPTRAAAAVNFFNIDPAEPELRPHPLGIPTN

[12] = target: T8, 5-hydroxytryptamine receptor 7 (Homo sapiens, UniProt P34969); test: Binding affinity to 5-HT7 receptor (unknown origin) assessed as inhibition of radioligand binding by radioligand competition binding assay
T8 sequence (P34969 whole entry): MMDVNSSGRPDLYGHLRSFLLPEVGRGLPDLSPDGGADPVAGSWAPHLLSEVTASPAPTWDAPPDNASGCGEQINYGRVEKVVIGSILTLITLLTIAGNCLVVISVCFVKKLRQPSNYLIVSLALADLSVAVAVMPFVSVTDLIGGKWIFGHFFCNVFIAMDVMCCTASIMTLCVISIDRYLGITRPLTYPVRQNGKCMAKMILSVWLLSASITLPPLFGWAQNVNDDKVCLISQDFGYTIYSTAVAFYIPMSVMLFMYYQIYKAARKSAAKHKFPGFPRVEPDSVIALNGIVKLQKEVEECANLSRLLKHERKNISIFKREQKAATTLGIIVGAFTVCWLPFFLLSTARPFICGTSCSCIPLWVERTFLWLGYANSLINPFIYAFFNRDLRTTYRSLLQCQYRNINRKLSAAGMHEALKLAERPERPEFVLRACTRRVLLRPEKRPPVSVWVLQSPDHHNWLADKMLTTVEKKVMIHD

[13] = target: Alpha-2A adrenergic receptor (Homo sapiens, UniProt P08913); test: Binding affinity to andrenergic alpha2A receptor (unknown origin) assessed as inhibition of radioligand binding by radioligand competition binding assay
[14] = target: Alpha-2B adrenergic receptor (Homo sapiens, UniProt P18089); test: Binding affinity to andrenergic alpha2B receptor (unknown origin) assessed as inhibition of radioligand binding by radioligand competition binding assay
Sequence of Alpha-2B adrenergic receptor (P18089 whole entry): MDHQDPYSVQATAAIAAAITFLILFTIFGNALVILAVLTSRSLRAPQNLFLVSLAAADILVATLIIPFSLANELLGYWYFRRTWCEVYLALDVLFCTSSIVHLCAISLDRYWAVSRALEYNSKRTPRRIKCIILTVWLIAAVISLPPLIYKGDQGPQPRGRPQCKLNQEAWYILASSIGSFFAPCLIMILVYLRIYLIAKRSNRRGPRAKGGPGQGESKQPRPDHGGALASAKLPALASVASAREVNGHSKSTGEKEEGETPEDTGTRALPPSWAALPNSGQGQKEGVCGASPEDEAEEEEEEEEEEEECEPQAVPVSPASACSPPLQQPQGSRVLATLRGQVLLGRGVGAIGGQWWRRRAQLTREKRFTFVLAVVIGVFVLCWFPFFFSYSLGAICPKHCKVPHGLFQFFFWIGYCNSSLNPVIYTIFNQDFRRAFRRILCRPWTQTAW

[15] = target: T2, Beta-1 adrenergic receptor; test: Binding affinity to andrenergic beta1 receptor (unknown origin) assessed as inhibition of radioligand binding by radioligand competition binding assay
Target sequence in this assay (P08588 whole entry): as the sequence (P08588 whole entry) above

[16] = target: T1, Beta-2 adrenergic receptor; test: Binding affinity to andrenergic beta2 receptor (unknown origin) assessed as inhibition of radioligand binding by radioligand competition binding assay
Target sequence in this assay (P07550 whole entry): as the sequence (P07550 whole entry) above

[17] = target: T3, Beta-3 adrenergic receptor; test: Binding affinity to andrenergic beta3 receptor (unknown origin) assessed as inhibition of radioligand binding by radioligand competition binding assay
Target sequence in this assay (P13945 whole entry): as the sequence (P13945 whole entry) above

[18] = target: T2, Beta-1 adrenergic receptor; test: Agonist activity at human beta1-adrenergic receptor expressed in CHO-K1 cells assessed as induction of cAMP accumulation after 15 mins by HTRF assay; type: functional, cell-based
How it was run: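 cAMP accumulation in human β1-expressing CHO-K1 cells, quantified by HTRF. Vehicle 0.40% DMSO. Incubation 15 minutes at 37°C in HBSS with 5 mM HEPES, 0.1% BSA and 100 μM IBMX, pH 7.4. Run by a contract screening service.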
Target sequence in this assay (P08588 whole entry, looked up): as the sequence (P08588 whole entry) above

[19] = target: T1, Beta-2 adrenergic receptor; test: Agonist activity at human beta2-adrenergic receptor expressed in CHO-K1 cells assessed as increase in cAMP accumulation after 20 mins by HTRF assay; type: functional, cell-based
How it was run: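 Human β2 receptor expressed in CHO cells; cAMP accumulation read out by HTRF. Vehicle 0.40% DMSO. Incubated 20 minutes at 37°C in HBSS, 5 mM HEPES, 0.1% BSA, 100 μM IBMX, pH 7.4. Performed by a contract screening service.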
Target sequence in this assay (P07550 whole entry, looked up): as the sequence (P07550 whole entry) above

[20] = target: 5-hydroxytryptamine receptor 1A (Homo sapiens) (UniProt P08908); test: Binding affinity to 5-HT1A receptor (unknown origin) assessed as inhibition of radioligand binding at 10 uM by radioligand competition binding assay
[21] = target: T4, 5-hydroxytryptamine receptor 1B; test: Binding affinity to 5-HT1B receptor (unknown origin) assessed as inhibition of radioligand binding at 10 uM by radioligand competition binding assay
[22] = target: T5, 5-hydroxytryptamine receptor 1D; test: Binding affinity to 5-HT1D receptor (unknown origin) assessed as inhibition of radioligand binding at 10 uM by radioligand competition binding assay
[23] = target: T6, 5-hydroxytryptamine receptor 2B; test: Binding affinity to 5-HT2B receptor (unknown origin) assessed as inhibition of radioligand binding at 10 uM by radioligand competition binding assay
[24] = target: T7, 5-hydroxytryptamine receptor 6; test: Binding affinity to 5-HT6 receptor (unknown origin) assessed as inhibition of radioligand binding at 10 uM by radioligand competition binding assay
[25] = target: T8, 5-hydroxytryptamine receptor 7; test: Binding affinity to 5-HT7 receptor (unknown origin) assessed as inhibition of radioligand binding at 10 uM by radioligand competition binding assay
[26] = target: Alpha-2A adrenergic receptor (Homo sapiens) (UniProt P08913); test: Binding affinity to andrenergic alpha2A receptor (unknown origin) assessed as inhibition of radioligand binding at 10 uM by radioligand competition binding assay
[27] = target: Alpha-2B adrenergic receptor (Homo sapiens) (UniProt P18089); test: Binding affinity to andrenergic alpha2B receptor (unknown origin) assessed as inhibition of radioligand binding at 10 uM by radioligand competition binding assay
Sequence of Alpha-2B adrenergic receptor (Homo sapiens) (P18089 whole entry): as the sequence (P18089 whole entry) above

[28] = target: T2, Beta-1 adrenergic receptor; test: Binding affinity to andrenergic beta1 receptor (unknown origin) assessed as inhibition of radioligand binding at 10 uM by radioligand competition binding assay
Target sequence in this assay (P08588 whole entry, looked up): as the sequence (P08588 whole entry) above

[29] = target: T1, Beta-2 adrenergic receptor; test: Binding affinity to andrenergic beta2 receptor (unknown origin) assessed as inhibition of radioligand binding at 10 uM by radioligand competition binding assay
Target sequence in this assay (P07550 whole entry, looked up): as the sequence (P07550 whole entry) above

[30] = target: T3, Beta-3 adrenergic receptor; test: Binding affinity to andrenergic beta3 receptor (unknown origin) assessed as inhibition of radioligand binding at 10 uM by radioligand competition binding assay
Target sequence in this assay (P13945 whole entry, looked up): as the sequence (P13945 whole entry) above

[31] = species on record: Rattus norvegicus; test: Binding affinity to rat GABAA BZP receptor assessed as inhibition of radioligand binding by radioligand competition binding assay; details: concentration not given here
[32] = target: Sodium-dependent serotonin transporter (Homo sapiens) (UniProt P31645); test: Binding affinity to SERT (unknown origin) assessed as inhibition of radioligand binding by radioligand competition binding assay; details: concentration not given here

COc1cc2c3c(c1OC)-c1ccccc1[C@@H](O)[C@@H]3NCC2
IC50 [1]: 0.0014 µM | IC50 [2]: 0.0017 µM | IC50 [3]: 0.24 µM | Ratio IC50 [4]: 150 | IC50 [5]: 0.017 µM | IC50 [6]: 0.0069 µM | Ki [7]: 0.071 µM | Ki [8]: 1.21 µM | Ki [9]: 0.857 µM | Ki [10]: 0.246 µM | Ki [11]: 0.862 µM | Ki [12]: 0.12 µM | Ki [13]: 1.15 µM | Ki [14]: 0.571 µM | Ki [15]: 0.019 µM | Ki [16]: 0.013 µM | Ki [17]: 0.308 µM | Activity [18]: inactive | Activity [19]: inactive | inhibition [20]: > 50% | inhibition [21]: > 50% | inhibition [22]: > 50% | inhibition [23]: > 50% | inhibition [24]: > 50% | inhibition [25]: > 50% | inhibition [26]: > 50% | inhibition [27]: > 50% | inhibition [28]: > 50% | inhibition [29]: > 50% | inhibition [30]: > 50% | inhibition [31]: < 50% | inhibition [32]: < 50%
